The target of assay [1] is T1, Amyloid-beta precursor protein (Homo sapiens, UniProt P05067). Kind of assay: Inhibition of amyloid beta (1 to 42) (unknown origin) self aggregation after 24 hrs by thioflavin-T fluorescence method. Summed up:
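ThT aggregation assay. Compound at varying concentrations combined with 10 µM Aβ1-42 (1 mM DMSO stock), 10 µM ThT, 1 mM EDTA in 50 mM phosphate buffer (150 mM NaCl, pH 7.4). Incubated 24 h at 37 °C with shaking at 700 rpm; fluorescence ex 440/em 486 nm. 0.1% DMSO wells = 100% aggregation; compound wells without Aβ = background. IC50 from triplicates.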

Assay [2] concerns the target Acetylcholinesterase (Homo sapiens, UniProt P22303). The assay can be described thus: Inhibition of recombinant human C-terminal 6His-tagged AChE (Glu32 to Leu614 residues) expressed in CHO cells using acetylthiocholine iodide as substrate preincubated for 5 mins measured after 15 mins by DTNB reagent based assay. Summed up:
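Enzyme, compounds, acetylthiocholine iodide and DTNB diluted in 100 mM phosphate buffer pH 7.4. AChE was preincubated with the compound at varying concentrations for 5 min at 37 °C. The reaction was started with 1 mM ATCI solution and run 15 min at 37 °C. 2 mM DTNB solution was then added for 5 min. Absorbance read at 412 nm. IC50 set 0.1% DMSO wells as 100% and no-enzyme wells as 0%. Run in triplicate.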

Assay [3] addresses T1, Amyloid-beta precursor protein. Kind of assay: Disaggregation of self-induced amyloid beta (1 to 42) (unknown origin) preformed fibrils at 10 uM measured after 24 hrs by thioflavin-T fluorescence assay relative to control. Summed up:
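Aβ1-42 (10 µM) with 10 µM ThT and 1 mM EDTA in 50 mM phosphate buffer (150 mM NaCl, pH 7.4) pre-aggregated 24 h at 37 °C, 700 rpm; fluorescence read (ex 440/em 486 nm). Compound then added and incubated a further 24 h at 37 °C before re-reading. Disaggregation = (first − second reading)/first reading. Triplicate.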

Assay [4] deals with Histone deacetylase 5 (Homo sapiens, UniProt Q9UQL6). Kind of assay: Inhibition of recombinant human C-terminal His-tagged HDAC5 (656 to 1122 residues) expressed in baculovirus infected Sf9 insect cells using fluorogenic HDAC 2A substrate preincubated for 5 mins followed by substrate addition and measured after 30 mins by fluorescence assay.
For assay [5], the target named is Histone deacetylase 4 (Homo sapiens, UniProt P56524). The assay can be described thus: Inhibition of recombinant human N-terminal GST-tagged/C-terminal His-tagged HDAC4 (627 to 1084 residues) expressed in baculovirus expression system using Boc-Lys(TFA)-AMC as substrate preincubated for 5 mins followed by substrate addition and measured after 30 mins by fluorescence assay.

Assay [6] concerns the target Class 1 histone deacetylase (Homo sapiens, UniProt Q13547+O15379+Q92769+Q9BY41). The assay can be described thus: Inhibition of class 1 HDAC in human HeLa cell nuclear extract using Boc-Lys(Ac)-AMC as substrate preincubated for 5 mins followed by substrate addition and measured after 30 mins by fluorescence assay. The assay is classed as cell-based.
Assay [7] concerns the target Histone deacetylase 9 (Homo sapiens, UniProt Q9UKV0). The assay can be described thus: Inhibition of recombinant human C-terminal His-tagged HDAC9 (604 to 1066 residues) expressed in baculovirus infected Sf9 cells using fluorogenic HDAC 2A substrate preincubated for 5 mins followed by substrate addition and measured after 30 mins by fluorescence assay.
For assay [8], the target named is T2, Histone deacetylase 7 (Homo sapiens, UniProt Q8WUI4).
T2 sequence (Q8WUI4 whole entry): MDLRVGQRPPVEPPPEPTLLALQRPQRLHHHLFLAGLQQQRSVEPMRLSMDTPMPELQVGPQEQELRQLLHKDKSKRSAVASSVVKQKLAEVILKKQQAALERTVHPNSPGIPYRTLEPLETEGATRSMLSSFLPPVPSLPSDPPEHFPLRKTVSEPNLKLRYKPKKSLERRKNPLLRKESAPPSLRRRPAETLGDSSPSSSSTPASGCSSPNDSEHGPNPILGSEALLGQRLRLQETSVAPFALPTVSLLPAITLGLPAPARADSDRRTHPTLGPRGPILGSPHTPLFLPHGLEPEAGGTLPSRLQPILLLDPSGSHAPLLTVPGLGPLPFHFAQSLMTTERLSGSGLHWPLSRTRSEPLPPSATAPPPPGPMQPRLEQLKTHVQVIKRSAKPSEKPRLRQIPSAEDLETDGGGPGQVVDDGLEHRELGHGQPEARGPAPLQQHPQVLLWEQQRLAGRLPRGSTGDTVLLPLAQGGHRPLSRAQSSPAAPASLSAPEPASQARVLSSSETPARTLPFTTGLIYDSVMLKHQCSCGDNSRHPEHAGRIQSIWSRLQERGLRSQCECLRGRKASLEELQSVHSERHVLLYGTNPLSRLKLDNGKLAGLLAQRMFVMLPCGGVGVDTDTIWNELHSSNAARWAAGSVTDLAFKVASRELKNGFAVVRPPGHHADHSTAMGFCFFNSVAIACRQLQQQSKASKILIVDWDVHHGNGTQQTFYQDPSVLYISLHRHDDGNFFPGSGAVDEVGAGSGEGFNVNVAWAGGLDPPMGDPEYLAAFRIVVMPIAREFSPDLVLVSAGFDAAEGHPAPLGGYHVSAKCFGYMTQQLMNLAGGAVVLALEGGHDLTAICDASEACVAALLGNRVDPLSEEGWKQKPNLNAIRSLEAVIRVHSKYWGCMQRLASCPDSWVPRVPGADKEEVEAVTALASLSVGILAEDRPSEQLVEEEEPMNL
The assay can be described thus: Inhibition of recombinant human N-terminal GST-tagged HDAC7 (518 to end residues) expressed in baculovirus infected Sf9 cells using fluorogenic HDAC 2A substrate preincubated for 5 mins followed by substrate addition and measured after 30 mins by fluorescence assay.

The target of assay [9] is T3, Protein deacetylase HDAC6 (Homo sapiens, UniProt Q9UBN7).
T3 sequence (Q9UBN7 whole entry): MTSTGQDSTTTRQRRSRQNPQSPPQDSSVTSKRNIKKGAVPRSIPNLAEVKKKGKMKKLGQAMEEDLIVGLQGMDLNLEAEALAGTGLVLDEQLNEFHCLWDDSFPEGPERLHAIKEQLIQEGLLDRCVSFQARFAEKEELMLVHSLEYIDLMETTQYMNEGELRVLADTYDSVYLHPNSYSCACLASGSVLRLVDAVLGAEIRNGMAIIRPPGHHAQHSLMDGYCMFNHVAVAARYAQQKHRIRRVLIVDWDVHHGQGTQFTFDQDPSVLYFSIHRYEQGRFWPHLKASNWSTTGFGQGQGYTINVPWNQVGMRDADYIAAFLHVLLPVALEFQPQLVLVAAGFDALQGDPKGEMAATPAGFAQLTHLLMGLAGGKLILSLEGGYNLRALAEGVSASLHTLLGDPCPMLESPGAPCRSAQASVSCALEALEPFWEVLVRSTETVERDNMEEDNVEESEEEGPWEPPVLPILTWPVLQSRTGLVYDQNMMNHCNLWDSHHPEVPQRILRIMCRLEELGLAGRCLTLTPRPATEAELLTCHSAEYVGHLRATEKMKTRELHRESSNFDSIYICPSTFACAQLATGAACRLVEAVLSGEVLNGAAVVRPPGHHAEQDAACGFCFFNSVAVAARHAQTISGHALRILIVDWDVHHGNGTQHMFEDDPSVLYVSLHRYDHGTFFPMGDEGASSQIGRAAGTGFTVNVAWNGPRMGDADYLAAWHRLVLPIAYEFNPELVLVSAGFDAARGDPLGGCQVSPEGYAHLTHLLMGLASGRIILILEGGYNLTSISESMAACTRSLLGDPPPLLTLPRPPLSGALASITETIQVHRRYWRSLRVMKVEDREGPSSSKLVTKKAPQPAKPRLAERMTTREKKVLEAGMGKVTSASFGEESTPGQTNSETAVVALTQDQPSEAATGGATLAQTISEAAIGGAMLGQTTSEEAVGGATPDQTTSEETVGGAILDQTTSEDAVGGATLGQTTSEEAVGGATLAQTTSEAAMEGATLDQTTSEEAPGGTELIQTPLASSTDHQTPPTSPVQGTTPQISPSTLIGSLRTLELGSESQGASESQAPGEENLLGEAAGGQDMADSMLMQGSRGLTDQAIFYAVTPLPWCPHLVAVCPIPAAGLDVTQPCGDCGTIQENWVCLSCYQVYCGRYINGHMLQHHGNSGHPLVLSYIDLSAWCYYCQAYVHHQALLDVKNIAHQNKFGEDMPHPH
Kind of assay: Inhibition of recombinant human full-length N-terminal GST-tagged HDAC6 expressed in baculovirus infected Sf9 insect cells using Boc-Lys(Ac)-AMC as substrate preincubated for 5 mins followed by substrate addition and measured after 30 mins by fluorescence assay.

From ChEMBL document CHEMBL4680220, “Synthesis and biological evaluation of acridine-based histone deacetylase inhibitors as multitarget agents against Alzheimer's disease” (Eur J Med Chem, 2020) come the findings set out here.

What is called IC50 is the midpoint of a concentration-inhibition curve. What is called inhibition is the relative decrease from the control value, in per cent.

Chain of Histone deacetylase 4 (P56524 whole entry, the tested form may be a part): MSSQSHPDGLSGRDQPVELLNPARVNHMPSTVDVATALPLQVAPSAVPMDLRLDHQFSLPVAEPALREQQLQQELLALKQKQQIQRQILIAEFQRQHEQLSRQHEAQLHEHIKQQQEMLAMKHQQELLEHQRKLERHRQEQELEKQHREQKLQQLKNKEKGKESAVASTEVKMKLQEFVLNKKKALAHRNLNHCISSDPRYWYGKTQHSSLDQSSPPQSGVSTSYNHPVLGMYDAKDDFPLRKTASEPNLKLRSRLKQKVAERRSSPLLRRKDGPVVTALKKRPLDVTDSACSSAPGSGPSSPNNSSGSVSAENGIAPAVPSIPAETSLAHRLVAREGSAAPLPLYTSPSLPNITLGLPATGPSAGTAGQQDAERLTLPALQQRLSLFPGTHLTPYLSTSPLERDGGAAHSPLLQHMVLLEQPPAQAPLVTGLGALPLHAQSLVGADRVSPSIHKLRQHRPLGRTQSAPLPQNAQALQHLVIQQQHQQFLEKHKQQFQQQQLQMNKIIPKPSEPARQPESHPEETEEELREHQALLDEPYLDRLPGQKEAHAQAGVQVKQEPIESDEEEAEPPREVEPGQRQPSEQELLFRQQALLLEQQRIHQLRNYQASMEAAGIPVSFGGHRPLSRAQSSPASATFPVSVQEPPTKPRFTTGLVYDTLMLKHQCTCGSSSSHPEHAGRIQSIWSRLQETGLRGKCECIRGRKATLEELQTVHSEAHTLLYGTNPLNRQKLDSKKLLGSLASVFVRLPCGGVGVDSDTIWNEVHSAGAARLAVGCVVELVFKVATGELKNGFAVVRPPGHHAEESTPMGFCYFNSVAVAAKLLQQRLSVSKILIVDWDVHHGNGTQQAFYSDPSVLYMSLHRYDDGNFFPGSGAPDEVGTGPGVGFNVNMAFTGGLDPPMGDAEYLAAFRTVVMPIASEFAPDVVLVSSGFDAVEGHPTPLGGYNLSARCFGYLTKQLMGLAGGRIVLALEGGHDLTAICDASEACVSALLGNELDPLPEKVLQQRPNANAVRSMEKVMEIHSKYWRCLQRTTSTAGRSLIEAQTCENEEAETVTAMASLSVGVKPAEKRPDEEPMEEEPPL
T1 sequence (P05067 whole entry): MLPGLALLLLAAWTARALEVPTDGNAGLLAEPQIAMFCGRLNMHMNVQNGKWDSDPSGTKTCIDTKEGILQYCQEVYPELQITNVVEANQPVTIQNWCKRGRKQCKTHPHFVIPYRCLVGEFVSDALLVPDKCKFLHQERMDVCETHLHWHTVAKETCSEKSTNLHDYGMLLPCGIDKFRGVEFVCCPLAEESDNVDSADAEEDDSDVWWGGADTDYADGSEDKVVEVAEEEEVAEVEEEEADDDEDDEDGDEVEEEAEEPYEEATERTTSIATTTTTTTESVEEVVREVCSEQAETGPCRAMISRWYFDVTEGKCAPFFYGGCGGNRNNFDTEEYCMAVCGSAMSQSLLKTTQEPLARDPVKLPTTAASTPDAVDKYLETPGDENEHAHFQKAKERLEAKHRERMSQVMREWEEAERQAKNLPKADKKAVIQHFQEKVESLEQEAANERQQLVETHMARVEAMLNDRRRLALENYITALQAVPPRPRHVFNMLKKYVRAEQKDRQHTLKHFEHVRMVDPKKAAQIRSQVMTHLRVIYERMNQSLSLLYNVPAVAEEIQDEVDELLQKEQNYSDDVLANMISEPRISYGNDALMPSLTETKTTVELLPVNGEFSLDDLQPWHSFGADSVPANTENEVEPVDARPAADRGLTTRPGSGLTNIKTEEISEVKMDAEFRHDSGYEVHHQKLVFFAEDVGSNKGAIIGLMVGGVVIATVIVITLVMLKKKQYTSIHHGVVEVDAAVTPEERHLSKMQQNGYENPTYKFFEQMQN
Chain of Acetylcholinesterase (P22303 whole entry): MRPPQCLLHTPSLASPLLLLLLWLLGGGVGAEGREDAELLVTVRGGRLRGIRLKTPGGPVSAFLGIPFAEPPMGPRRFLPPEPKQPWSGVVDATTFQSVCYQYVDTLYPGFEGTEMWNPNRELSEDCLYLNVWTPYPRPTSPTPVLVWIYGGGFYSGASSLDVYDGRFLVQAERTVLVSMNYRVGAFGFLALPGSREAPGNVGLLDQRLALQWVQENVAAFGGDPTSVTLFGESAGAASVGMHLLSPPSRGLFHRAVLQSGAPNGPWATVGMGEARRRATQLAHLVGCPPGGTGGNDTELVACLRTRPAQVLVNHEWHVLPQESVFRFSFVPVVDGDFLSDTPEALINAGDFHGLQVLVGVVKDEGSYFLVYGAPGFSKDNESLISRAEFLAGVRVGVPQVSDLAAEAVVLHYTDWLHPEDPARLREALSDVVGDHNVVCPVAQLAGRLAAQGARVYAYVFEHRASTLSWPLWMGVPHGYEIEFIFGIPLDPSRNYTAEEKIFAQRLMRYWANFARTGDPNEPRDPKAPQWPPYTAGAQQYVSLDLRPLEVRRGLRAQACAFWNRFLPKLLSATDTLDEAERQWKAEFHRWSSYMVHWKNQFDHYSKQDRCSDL
Chain of Histone deacetylase 9 (Q9UKV0 whole entry, the tested form may be a part): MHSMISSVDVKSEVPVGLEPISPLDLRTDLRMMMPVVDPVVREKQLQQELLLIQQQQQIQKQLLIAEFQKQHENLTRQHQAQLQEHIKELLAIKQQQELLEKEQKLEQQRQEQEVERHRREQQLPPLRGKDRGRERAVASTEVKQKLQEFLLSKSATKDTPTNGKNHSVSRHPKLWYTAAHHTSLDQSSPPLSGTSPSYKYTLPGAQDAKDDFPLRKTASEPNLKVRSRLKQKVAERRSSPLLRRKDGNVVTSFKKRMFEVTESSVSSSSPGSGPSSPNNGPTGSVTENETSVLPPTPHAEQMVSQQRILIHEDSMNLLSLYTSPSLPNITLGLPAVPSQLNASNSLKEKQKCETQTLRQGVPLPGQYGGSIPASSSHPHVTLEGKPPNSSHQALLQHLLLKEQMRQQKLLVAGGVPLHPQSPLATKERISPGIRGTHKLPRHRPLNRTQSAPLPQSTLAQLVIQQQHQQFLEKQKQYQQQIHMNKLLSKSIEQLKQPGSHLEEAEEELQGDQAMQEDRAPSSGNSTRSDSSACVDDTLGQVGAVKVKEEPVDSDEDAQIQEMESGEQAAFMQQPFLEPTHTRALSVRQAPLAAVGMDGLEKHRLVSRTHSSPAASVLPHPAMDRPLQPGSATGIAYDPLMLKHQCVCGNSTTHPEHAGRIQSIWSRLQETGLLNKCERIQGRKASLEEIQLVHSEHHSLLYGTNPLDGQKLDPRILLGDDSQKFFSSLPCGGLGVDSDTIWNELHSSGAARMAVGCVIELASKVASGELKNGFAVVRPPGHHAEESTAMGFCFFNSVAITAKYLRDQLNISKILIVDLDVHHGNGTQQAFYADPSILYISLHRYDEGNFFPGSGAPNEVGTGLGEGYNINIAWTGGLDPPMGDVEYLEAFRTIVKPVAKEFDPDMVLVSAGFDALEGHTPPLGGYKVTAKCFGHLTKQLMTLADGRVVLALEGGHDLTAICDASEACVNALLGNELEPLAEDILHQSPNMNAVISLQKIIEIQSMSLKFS
Chain of Histone deacetylase 5 (Q9UQL6 whole entry, the tested form may be a part): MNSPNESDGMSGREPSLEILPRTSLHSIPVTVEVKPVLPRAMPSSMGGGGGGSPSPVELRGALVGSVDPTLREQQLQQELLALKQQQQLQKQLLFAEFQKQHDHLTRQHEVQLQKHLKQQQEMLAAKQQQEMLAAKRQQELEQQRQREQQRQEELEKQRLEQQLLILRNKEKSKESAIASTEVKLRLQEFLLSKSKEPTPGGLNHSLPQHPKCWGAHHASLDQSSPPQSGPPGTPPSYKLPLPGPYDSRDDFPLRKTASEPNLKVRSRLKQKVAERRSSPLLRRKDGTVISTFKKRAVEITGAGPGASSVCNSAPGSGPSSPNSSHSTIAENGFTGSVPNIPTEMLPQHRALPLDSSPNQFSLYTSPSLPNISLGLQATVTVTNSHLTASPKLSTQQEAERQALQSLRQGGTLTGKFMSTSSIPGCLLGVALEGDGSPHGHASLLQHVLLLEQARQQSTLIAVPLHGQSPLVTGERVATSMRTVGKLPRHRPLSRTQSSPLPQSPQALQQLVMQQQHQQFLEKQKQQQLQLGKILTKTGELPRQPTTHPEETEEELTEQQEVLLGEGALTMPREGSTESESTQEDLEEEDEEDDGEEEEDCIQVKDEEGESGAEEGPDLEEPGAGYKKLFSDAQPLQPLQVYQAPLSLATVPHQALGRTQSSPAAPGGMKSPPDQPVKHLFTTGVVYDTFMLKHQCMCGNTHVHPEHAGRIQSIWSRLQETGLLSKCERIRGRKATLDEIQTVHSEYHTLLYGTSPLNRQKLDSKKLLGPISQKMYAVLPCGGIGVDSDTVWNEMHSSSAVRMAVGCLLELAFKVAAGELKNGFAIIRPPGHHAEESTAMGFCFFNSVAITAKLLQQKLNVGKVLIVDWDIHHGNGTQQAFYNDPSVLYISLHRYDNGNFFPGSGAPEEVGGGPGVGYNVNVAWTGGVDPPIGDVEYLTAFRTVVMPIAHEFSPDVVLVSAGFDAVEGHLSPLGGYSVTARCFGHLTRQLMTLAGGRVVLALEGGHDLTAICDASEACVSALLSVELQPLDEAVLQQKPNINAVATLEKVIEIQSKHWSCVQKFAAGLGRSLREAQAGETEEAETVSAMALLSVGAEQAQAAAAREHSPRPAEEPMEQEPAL

Regarding `O=c1c(O)c(-c2ccc(O)cc2O)oc2cc(O)cc(O)c12` [MORIN], half-maximal inhibition in assay [1] (IC50) required 8.5 µM.
As to `c1ccc2nc3ccccc3cc2c1` [ACRIDINE], in assay [2], the IC50 amounted to 6.84 µM.
Consider `COc1cc2nc3ccccc3c(Nc3ccc(C(=O)NO)cc3)c2c(OC)c1OC`, for which the inhibition in [3] is 42%. Further, the IC50 worked out at 13 µM in assay [1]; 4.23 µM in assay [4]; 15.7 µM in assay [5]; 0.64 µM in assay [2]; 0.81 µM in assay [6]; 4.95 µM in assay [7]. Moreover, the IC50 in [8] stood at 4.57 µM; in [9], 0.16 µM.
`O=C(NO)c1ccc(Nc2c3ccccc3nc3ccc(OC(F)(F)F)cc23)cc1` yielded an inhibition in assay [3] of 53%. For the same compound, the IC50 was found to be 3.5 µM in assay [1]; 15.8 µM in assay [4]; 14.7 µM in [5]; 3.65 µM in assay [2]; 0.67 µM in assay [6]; 31.1 µM in assay [7]. The IC50 in assay [9] was 0.029 µM.
In assay [3], `O=C(NO)c1ccc(Nc2ccnc3ccccc23)cc1` displayed an inhibition of 0%. For the same compound, the IC50 was greater than 20 µM in assay [1]; 3.37 µM in assay [4]; greater than 40 µM in assay [5]; 0.83 µM in [2]; 0.6 µM in assay [6]; 13.2 µM in assay [7]. The half-maximal inhibitory concentration (IC50) in assay [9] worked out at 0.039 µM.
`O=C(NO)c1ccc(Nc2c3c(nc4ccccc24)CCCC3)cc1`: in assay [3], the inhibition is 0%. Also, the IC50 was greater than 20 µM in assay [1]; 17.5 µM in [4]; greater than 40 µM in assay [5]; 1.97 µM in assay [2]; greater than 40 µM in [6]; greater than 40 µM in assay [7]. Further, the IC50 in [8] was greater than 40 µM; in assay [9], 3.55 µM.
As for `O=C(CCCCCCC(=O)Nc1ccccc1)NO` [VORINOSTAT], the inhibition in [3] is 0%. In addition, the IC50 in assay [1] is greater than 20 µM.
As for `O=C(NO)c1ccc(Nc2c3ccccc3nc3ccc(OCc4ccccc4)cc23)cc1`, in assay [3], the inhibition turned out to be 57%. For the same compound, the IC50 in assay [1] was found to be 3 µM; in [4], 0.43 µM; in assay [5] it was 1.21 µM; in [2], 2.64 µM; in assay [6], 3.5 µM; in assay [7] it was 1.25 µM. Moreover, the IC50 in assay [8] stood at 3.1 µM; in assay [9], 0.22 µM.
As to `O=C(Cc1ccc(Nc2c3ccccc3nc3ccccc23)cc1)NO`, the IC50 in assay [4] stood at 1.66 µM; in assay [5], 26.6 µM; in assay [6] it was 2.07 µM; in assay [7], 6.42 µM; in assay [8], 1.94 µM; in assay [9], 0.074 µM.
Regarding `O=C(NO)c1cccc(Nc2c3ccccc3nc3ccccc23)c1`, the IC50 in assay [4] is 20.8 µM; in assay [5] it was 29.4 µM; in assay [6], greater than 40 µM; in assay [7], 12.2 µM; in assay [9], 4.69 µM.
Taken in the same sequence, the figures for `O=C(CCc1ccc(Nc2c3ccccc3nc3ccccc23)cc1)NO` were 2.58 µM, 7.06 µM, 0.1 µM, 29 µM and 0.14 µM.
In turn, `COc1ccc2nc3cc(Cl)ccc3c(Nc3ccc(C(=O)NO)cc3)c2n1` returned an inhibition in assay [3] of 53%. The IC50 in assay [1] was 34.9 µM; in assay [4] it was 15.2 µM; in [5], greater than 40 µM; in [2] it was 9.25 µM; in assay [6], 0.8 µM; in assay [7], greater than 40 µM. Besides, the IC50 in assay [9] stood at 0.34 µM.
With `O=C(NO)c1ccc(Nc2c3ccccc3nc3ccc(F)cc23)cc1`, the inhibition in [3] worked out at 38%. The IC50 in assay [1] was greater than 20 µM; in assay [4] it was 0.69 µM; in [5] it was 3.04 µM; in [2], 0.6 µM; in assay [6] it was 0.25 µM; in assay [7] it was 0.52 µM. For the same compound, the IC50 in assay [9] came out at 0.029 µM.
